Source: ChEMBL document CHEMBL4190344, “Synthesis of substituted phenanthrene-9-benzimidazole conjugates: Cytotoxicity evaluation and apoptosis inducing studies” (Eur J Med Chem, 2017)
Calls of active or inactive are those of the source. The rule behind the calls is not given here.

Columns and labels:
PC-3 [1] = experiment: Induction of cell death in human PC3 cells assessed as induction of chromatin condensation at 10 uM incubated for 48 hrs by acridine orange and ethidium bromide staining based fluorescence microscopy; assay type: functional
In short: (§1)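 PC-3 cells (1 × 10^6 cells/mL) were treated with compound and kept 48 h at 37 °C, 5% CO2. Acridine orange and ethidium bromide (10 µg/mL) were added in equal volumes. After 10 min, cells were imaged by fluorescence microscopy (ex 488/em 550 nm, 200×).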

BT-549 = experiment: Cytotoxicity in human BT549 cells incubated for 48 hrs by MTT assay; assay type: functional, cell-based; details: BT-549, 48 h
In short: (§2)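 Cells (1 × 10^4/well) were seeded in medium with 10% FBS and left 24 h at 37 °C. Compound diluted in medium was then added, alongside a vehicle control, for 48 h. MTT (5 mg/mL stock) was added for 4 h, formazan dissolved in DMSO and absorbance read at 570 nm. IC50 taken as the concentration giving 50% inhibition.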

MDA-MB-453 = experiment: Cytotoxicity in human MDA-MB-453 cells incubated for 48 hrs by MTT assay; assay type: functional, cell-based; details: MDA-MB-453, 48 h; in short: as §2
HCT-116 = experiment: Cytotoxicity in human HCT116 cells incubated for 48 hrs by MTT assay; assay type: functional, cell-based; details: HCT-116, 48 h
In short: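 Cells (1 × 10^4/well) were seeded in medium with 10% FBS and left 24 h at 37 °C. Compound diluted in medium was then added, alongside a vehicle control, for 48 h. MTT (5 mg/mL stock) was added for 4 h, formazan dissolved in DMSO and absorbance read at 570 nm.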

PC-3 [2] = experiment: Cytotoxicity in human PC3 cells incubated for 48 hrs by MTT assay; assay type: functional, cell-based; details: PC-3, 48 h; in short: as §2
DU-145 = experiment: Cytotoxicity in human DU145 cells incubated for 48 hrs by MTT assay; assay type: functional, cell-based; details: DU-145, 48 h; in short: as §2
PC-3 [3] = experiment: Induction of morphological changes in human PC3 cells assessed as increase in nuclear shrinkage at 2.5 to 10 uM incubated for 48 hrs by phase contrast microscopy; assay type: functional, cell-based
In short: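 PC-3 cells at 1 × 10^5 cells/mL adhered overnight, then received compound at 2.5, 5.0 or 10.0 µM. After 48 h, morphology (viable cell number, nuclear shrinkage, detachment) was imaged by phase contrast microscopy.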

PC-3 [4] = experiment: Induction of cell death in human PC3 cells assessed as induction of cell shrinkage at 10 uM incubated for 48 hrs by acridine orange and ethidium bromide staining based fluorescence microscopy; assay type: functional; in short: as §1
PC-3 [5] = experiment: Induction of cell death in human PC3 cells assessed as induction of membrane blebbing at 10 uM incubated for 48 hrs by acridine orange and ethidium bromide staining based fluorescence microscopy; assay type: functional; in short: as §1
PC-3 [6] = experiment: Induction of apoptosis in human PC3 cells assessed as induction of horse-shoe shaped nuclei formation at 2.5 to 10 uM incubated for 48 hrs by DAPI staining based fluorescence microscopy; assay type: functional, cell-based
In short: (§3)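 Compound-treated PC-3 cells were PBS-washed, permeabilised with 0.1% Tween 20 for 10 min and stained with 1 µM DAPI. Nuclear morphology was viewed by fluorescence microscopy at ex 359/em 461 nm, 200×.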

PC-3 [7] = experiment: Induction of apoptosis in human PC3 cells assessed as induction of condensed nuclei formation at 2.5 to 10 uM incubated for 48 hrs by DAPI staining based fluorescence microscopy; assay type: functional, cell-based; in short: as §3
PC-3 [8] = experiment: Cell cycle arrest in human PC3 cells assessed as accumulation at G0/G1 phase at 2.5 uM incubated for 24 hrs by propidium iodide staining based flow cytometry (reference value: 56.67%); assay type: functional
PC-3 [9] = experiment: Cell cycle arrest in human PC3 cells assessed as accumulation at subG1 phase at 2.5 uM incubated for 24 hrs by propidium iodide staining based flow cytometry (reference value: 1.71%); assay type: functional
PC-3 [10] = experiment: Cell cycle arrest in human PC3 cells assessed as accumulation at S phase at 2.5 uM incubated for 24 hrs by propidium iodide staining based flow cytometry (reference value: 13.92%); assay type: functional
PC-3 [11] = experiment: Cell cycle arrest in human PC3 cells assessed as accumulation at subG1 phase at 5 uM incubated for 24 hrs by propidium iodide staining based flow cytometry (reference value: 1.71%); assay type: functional
PC-3 [12] = experiment: Cell cycle arrest in human PC3 cells assessed as accumulation at subG1 phase at 2.10 uM incubated for 24 hrs by propidium iodide staining based flow cytometry (reference value: 1.71%); assay type: functional
PC-3 [13] = experiment: Induction of reactive oxygen species in human PC3 cells at 2.5 to 10 uM incubated for 6 hrs by DCFDA dye based spectrofluorometry; assay type: functional, cell-based
In short: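 PC-3 cells (1 × 10^6 cells/mL) adhered overnight, then were treated at 2.5, 5.0 or 10.0 µM. Medium was replaced with DCFDA 10 µM for 30 min in the dark, and fluorescence read by spectrofluorometer at ex 488/em 525 nm. N-acetyl cysteine pretreatment before compound and H2O2 were used as comparisons.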

PC-3 [14] = experiment: Induction of mitochondrial membrane potential loss in human PC3 cells assessed as JC1 aggregate level at 5 uM incubated for 24 hrs by JC1 staining based flow cytometry (reference value: 76.94%); assay type: functional
Calf thymus DNA = experiment: Binding affinity to calf thymus DNA assessed as increase in relative viscosity of DNA-compound complex at 5 uM by viscometry; assay type: nucleic-acid assay; details: Bos taurus
In short: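 Viscosity titration of test compound (5 µM) into CT-DNA (50 µM) in 100 mM Tris-HCl pH 7.0. Rolling-ball viscometer, ball fall time read at angles of 20° to 70°, Peltier-held temperature, viscosity calculated at 25 °C.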

PC-3 [15] = experiment: Induction of apoptosis in human PC3 cells assessed as viable cells level at 2.5 uM incubated for 24 hrs by annexin V-FITC/propidium iodide dual staining based flow cytometry (reference value: 76.73%); assay type: functional
In short: (§4)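 PC-3 cells were grown 24 h, then treated 24 h at 2.5, 5.0 or 10 µM. Cells were trypsinised, washed twice in ice-cold PBS and stained in binding buffer with Annexin V-FITC followed by propidium iodide at room temperature in the dark. 10,000 cells per sample were run on a flow cytometer, with quadrants scored as live, early apoptotic, late apoptotic or necrotic.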

PC-3 [16] = experiment: Induction of apoptosis in human PC3 cells assessed as late apoptotic cells level at 2.5 uM incubated for 24 hrs by annexin V-FITC/propidium iodide dual staining based flow cytometry (reference value: 10.92%); assay type: functional; in short: as §4
PC-3 [17] = experiment: Induction of apoptosis in human PC3 cells assessed as early apoptotic cells level at 5 uM incubated for 24 hrs by annexin V-FITC/propidium iodide dual staining based flow cytometry (reference value: 11.76%); assay type: functional; in short: as §4
PC-3 [18] = experiment: Induction of apoptosis in human PC3 cells assessed as late apoptotic cells level at 5 uM incubated for 24 hrs by annexin V-FITC/propidium iodide dual staining based flow cytometry (reference value: 10.92%); assay type: functional; in short: as §4
PC-3 [19] = experiment: Induction of apoptosis in human PC3 cells assessed as viable cells level at 10 uM incubated for 24 hrs by annexin V-FITC/propidium iodide dual staining based flow cytometry (reference value: 76.73%); assay type: functional; in short: as §4
PC-3 [20] = experiment: Induction of apoptosis in human PC3 cells assessed as early apoptotic cells level at 10 uM incubated for 24 hrs by annexin V-FITC/propidium iodide dual staining based flow cytometry (reference value: 11.76%); assay type: functional; in short: as §4
PC-3 [21] = experiment: Induction of apoptosis in human PC3 cells assessed as late apoptotic cells level at 10 uM incubated for 24 hrs by annexin V-FITC/propidium iodide dual staining based flow cytometry (reference value: 10.92%); assay type: functional; in short: as §4

Activity (Calf thymus DNA): Active
Structure (SMILES): COc1ccc2cc(-c3nc4ccc(F)cc4[nH]3)c3cc(OC)c(OC)cc3c2c1
Activity (PC-3 [1]): Active
IC50 (BT-549): 13.2 µM
IC50 (MDA-MB-453): 6.61 µM
IC50 (HCT-116): > 20 µM
IC50 (PC-3 [2]): 6.32 µM
IC50 (DU-145): > 20 µM
Activity (PC-3 [3]): Active
Activity (PC-3 [4]): Active
Activity (PC-3 [5]): Active
Activity (PC-3 [6]): Active
Activity (PC-3 [7]): Active
Activity (PC-3 [8]): 55.93%
Activity (PC-3 [9]): 3.08%
Activity (PC-3 [10]): 11.3%
Activity (PC-3 [11]): 5.01%
Activity (PC-3 [12]): 5.01%
Activity (PC-3 [13]): Dose-dependent effect
Activity (PC-3 [14]): 32.38%
Activity (PC-3 [15]): 38.69%
Activity (PC-3 [16]): 24.89%
Activity (PC-3 [17]): 33.41%
Activity (PC-3 [18]): 34.03%
Activity (PC-3 [19]): 27.68%
Activity (PC-3 [20]): 22.94%
Activity (PC-3 [21]): 49.02%
